A word on the pIC50: it is the negative decadic logarithm of the IC50, by convention in mol/L. As a reminder, the inhibition is how much of the control response was suppressed.

In ChEMBL document CHEMBL1165949, “Dammaranes from Gynostemma pentaphyllum and synthesis of their derivatives as inhibitors of protein tyrosine phosphatase 1B” (Bioorg Med Chem, 2010) one finds IC50, inhibition and Ratio IC50 data, which are given here for 21 compounds.

In test [1] the target is T1, Tyrosine-protein phosphatase non-receptor type 1 (Homo sapiens, UniProt P18031).
T1 sequence (P18031 whole entry): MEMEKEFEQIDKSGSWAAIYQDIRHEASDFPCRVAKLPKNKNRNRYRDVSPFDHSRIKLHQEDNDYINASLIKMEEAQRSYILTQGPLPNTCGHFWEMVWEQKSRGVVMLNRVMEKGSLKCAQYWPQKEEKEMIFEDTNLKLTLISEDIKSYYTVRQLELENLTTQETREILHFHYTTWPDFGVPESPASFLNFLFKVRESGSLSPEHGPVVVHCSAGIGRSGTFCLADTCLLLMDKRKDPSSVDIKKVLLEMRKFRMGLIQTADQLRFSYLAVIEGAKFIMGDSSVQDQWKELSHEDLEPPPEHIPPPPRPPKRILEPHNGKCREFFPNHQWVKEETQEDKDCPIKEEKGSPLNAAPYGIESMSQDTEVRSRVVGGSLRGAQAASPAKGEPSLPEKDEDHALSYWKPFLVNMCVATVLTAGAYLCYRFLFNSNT
Put plainly: Inhibition of PTP1B by pNPP hydrolase assay. In a few lines:
(§1)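 Enzyme activity (PTP1B or TCPTP) was measured by hydrolysis of p-nitrophenyl phosphate (pNPP), with {4-[4-(4-oxalylphenoxymethyl)-benzyloxy]-phenyl}-oxo-acetic acid as the reference inhibitor. IC50 was derived by regression analysis and reported as mean ± SD of three replications.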

Test [2] has as its target T2, Tyrosine-protein phosphatase non-receptor type 2 (Homo sapiens, UniProt P17706).
T2 sequence (P17706 whole entry): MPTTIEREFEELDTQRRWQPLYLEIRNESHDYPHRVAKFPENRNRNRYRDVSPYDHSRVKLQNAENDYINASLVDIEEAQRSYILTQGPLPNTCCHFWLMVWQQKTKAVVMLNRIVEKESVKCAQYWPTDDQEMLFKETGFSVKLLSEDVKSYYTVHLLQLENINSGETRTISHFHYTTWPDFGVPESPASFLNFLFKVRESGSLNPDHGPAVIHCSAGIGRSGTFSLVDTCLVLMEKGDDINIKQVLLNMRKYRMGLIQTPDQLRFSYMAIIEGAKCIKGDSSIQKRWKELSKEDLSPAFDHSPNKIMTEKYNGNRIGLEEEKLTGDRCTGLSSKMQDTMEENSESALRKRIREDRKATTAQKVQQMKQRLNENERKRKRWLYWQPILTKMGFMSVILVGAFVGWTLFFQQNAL
In words: Inhibition of TCPTP by pNPP hydrolase assay. An outline of the steps: as §1

Test [3] addresses T1, Tyrosine-protein phosphatase non-receptor type 1. In words: Inhibition of PTP1B. An outline of the steps: as §1
Test [4] has as its target T3, Tyrosine-protein phosphatase non-receptor type 1 (Homo sapiens) (UniProt P18031).
T3 sequence (whole entry): T1 sequence (P18031 whole entry)
In words: Inhibition of PTP1B at 20 uM by pNPP hydrolase assay.

Test [5] in a line: Selectivity ratio of IC50 for TCPTP to IC50 for PTP1B.

Each structure is given as a SMILES string. pIC50: −log10 of the molar value.

`CC(C)=C[C@@H]1C[C@](O)([C@H]2CC[C@@H]3[C@@H]2CC[C@H]2[C@@]3(C)CC[C@H]3C(C)(C)C(NCc4ccc([N+](=O)[O-])cc4)CC[C@]23C)C(=O)O1` (some centres undefined): the pIC50 in test [1] was 5.18. Regarding `CC(C)=C[C@@H]1C[C@](O)([C@H]2CC[C@@H]3[C@@H]2CC[C@H]2[C@@]3(C)CC[C@H]3C(C)(C)[C@@H](OC(=O)c4ccc([N+](=O)[O-])cc4[N+](=O)[O-])CC[C@]23C)C(=O)O1`, the values for the pIC50 in test [1] and in test [2] were 5.79 and 5.54, respectively. For `CC(C)=C[C@@H]1C[C@](O)([C@H]2CC[C@@H]3[C@@H]2CC[C@H]2[C@@]3(C)CC[C@H]3C(C)(C)[C@@H](C(=O)c4ccccc4)CC[C@]23C)C(=O)O1`, the negative logarithm of the IC50 (pIC50) in test [1] is 5.56; in test [2], 5.38. The compound `CC(C)=C[C@@H]1C[C@](O)([C@H]2CC[C@@H]3[C@@H]2CC[C@H]2[C@@]3(C)CC[C@H]3C(C)(C)C(NCc4cc(F)cc(F)c4)CC[C@]23C)C(=O)O1` (some centres undefined) had a pIC50 in test [1] of 4.94. On to `CC(C)=C[C@@H]1C[C@](O)([C@H]2CC[C@@H]3[C@@H]2CC[C@H]2[C@@]3(C)CC[C@H]3C(C)(C)[C@@H](OC(=O)c4ccc(C(=O)O)c([N+](=O)[O-])c4)CC[C@]23C)C(=O)O1`, for which the negative-log IC50 (pIC50) in test [1] was 6.30; in test [2], 5.91. The like results for `CC(C)=C[C@@H]1C[C@](O)([C@H]2CC[C@@H]3[C@@H]2CC[C@H]2[C@@]3(C)CC[C@H]3C(C)(C)[C@@H](OC(=O)c4ccc(C(=O)O)cc4)CC[C@]23C)C(=O)O1` were, in that order, 6.57 and 6.01.

As for `CC(C)=C[C@@H]1C[C@](O)([C@H]2CC[C@@H]3[C@@H]2CC[C@H]2[C@@]3(C)CC[C@H]3C(C)(C)[C@@H](O)CC[C@]23C)C(=O)O1`, the negative logarithm of the IC50 (pIC50) in test [1] was 4.95; in test [3], 4.80. Turning to `COc1ccc(C(=O)O[C@H]2CC[C@]3(C)[C@H]4CC[C@H]5[C@@H](CC[C@@H]5[C@@]5(O)C[C@@H](C=C(C)C)OC5=O)[C@]4(C)CC[C@H]3C2(C)C)cc1`, the values for the negative-log IC50 (pIC50) in test [1] and in test [2] were 5.58 and 5.41, respectively. In the case of `CC(C)=C[C@H]1C[C@@](O)([C@H]2CC[C@@H]3[C@@H]2CC[C@H]2[C@@]3(C)CC[C@H]3C(C)(C)[C@@H](O)CC[C@]23C)C(=O)O1`, the pIC50 in test [1] is 5.02; in test [3] it was 5.28. With `CC(C)=C[C@@H]1C[C@](O)([C@H]2CC[C@@H]3[C@@H]2CC[C@H]2[C@@]3(C)CC[C@H]3C(C)(C)C(=O)CC[C@]23C)C(=O)O1`, the pIC50 in test [1] was 4.88; in test [2], 4.47. In test [4], `COc1ccc(CNC2CC[C@]3(C)[C@H]4CC[C@H]5[C@@H](CC[C@@H]5[C@@]5(O)C[C@@H](C=C(C)C)OC5=O)[C@]4(C)CC[C@H]3C2(C)C)cc1` (some centres undefined) returned an inhibition of 24%. For `COc1cccc(C(=O)O[C@H]2CC[C@]3(C)[C@H]4CC[C@H]5[C@@H](CC[C@@H]5[C@@]5(O)C[C@@H](C=C(C)C)OC5=O)[C@]4(C)CC[C@H]3C2(C)C)c1`, the negative logarithm of the IC50 (pIC50) is 5.68 in test [1] and 4.92 in test [2]. With `COc1ccccc1C(=O)O[C@H]1CC[C@]2(C)[C@H]3CC[C@H]4[C@@H](CC[C@@H]4[C@@]4(O)C[C@@H](C=C(C)C)OC4=O)[C@]3(C)CC[C@H]2C1(C)C`, the pIC50 in test [1] was 5.72; in test [2] it was 5.39.

`CC(C)=C[C@@H]1C[C@](O)([C@H]2CC[C@@H]3[C@@H]2CC[C@H]2[C@@]3(C)CC[C@H]3C(C)(C)[C@@H](OC(=O)c4ccccc4[N+](=O)[O-])CC[C@]23C)C(=O)O1`: the pIC50 is 5.71 in test [1] and 5.47 in test [2]. The like results for `CC(C)=C[C@@H]1C[C@](O)([C@H]2CC[C@@H]3[C@@H]2CC[C@H]2[C@@]3(C)CC[C@H]3C(C)(C)[C@@H](OC(=O)c4cccc([N+](=O)[O-])c4)CC[C@]23C)C(=O)O1` were, in that order, 5.77 and 5.65.

Take `CC(C)=C[C@@H]1C[C@](O)([C@H]2CC[C@@H]3[C@@H]2CC[C@H]2[C@@]3(C)CC[C@H]3C(C)(C)[C@@H](OC(=O)c4ccccn4)CC[C@]23C)C(=O)O1`: the negative-log IC50 (pIC50) in test [1] was 5.63; in test [2], 5.29. As for `CC(C)=C[C@@H]1C[C@](O)([C@H]2CC[C@@H]3[C@@H]2CC[C@H]2[C@@]3(C)CC[C@H]3C(C)(C)[C@@H](OC(=O)c4ccc([N+](=O)[O-])cc4)CC[C@]23C)C(=O)O1`, the pIC50 in test [1] was 5.85; in test [2], 5.29. In test [1], `CC(=O)O[C@H]1CC[C@]2(C)[C@H]3CC[C@H]4[C@@H](CC[C@@H]4[C@@]4(O)C[C@@H](C=C(C)C)OC4=O)[C@]3(C)CC[C@H]2C1(C)C` gave a negative logarithm of the IC50 (pIC50) of 4.90.

For `CCCCC(=O)[C@H]1CC[C@]2(C)[C@H]3CC[C@H]4[C@@H](CC[C@@H]4[C@@]4(O)C[C@@H](C=C(C)C)OC4=O)[C@]3(C)CC[C@H]2C1(C)C`, the results for the pIC50 in test [1] and in test [2] were 5.38 and 4.93, respectively. In the case of `CCC(=O)[C@H]1CC[C@]2(C)[C@H]3CC[C@H]4[C@@H](CC[C@@H]4[C@@]4(O)C[C@@H](C=C(C)C)OC4=O)[C@]3(C)CC[C@H]2C1(C)C`, the negative-log IC50 (pIC50) in test [1] is 5.34; in test [2], 4.83.

As for `CC(C)=C[C@@H]1C[C@](O)([C@H]2CC[C@@H]3[C@@H]2CC[C@H]2[C@@]3(C)CC[C@H]3C(C)(C)[C@@H](OC(=O)c4cccc(C(=O)O)c4)CC[C@]23C)C(=O)O1`, the Ratio IC50 in test [5] came out at 4.9. In addition, the values for the negative logarithm of the IC50 (pIC50) in test [1] and in test [2] were 6.48 and 5.79, respectively.
